# Test results from ChEMBL document CHEMBL3091458, “Design, synthesis, and biological evaluation of 1,2,4-triazole bearing 5-substituted biphenyl-2-sulfonamide derivatives as potential antihypertensive candidates” (Bioorg Med Chem, 2013).
# Tests used:
# [1] = Displacement of [125I]-Ang-2 from AT1 receptor in rat liver membranes after 1.5 hrs; assay type: cell membranes, Membrane
# [2] = Displacement of [125I]-Ang-2 from AT2 receptor in porcine myometrial membranes after 1.5 hrs; assay type: cell membranes, Sus scrofa
# How it was run: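 Membranes were made from porcine uteri (myometrium). AT1 binding was blocked by adding losartan. [125I]Ang II binding ran in 50 mM Tris-HCl pH 7.4 with 100 mM NaCl, 10 mM MgCl2, 1 mM EDTA, 0.025% bacitracin and 0.2% BSA, at 25 °C for 1.5 h. Bound ligand was caught on GF/C filters, washed with cold Tris and gamma-counted. IC50 was the concentration displacing 50% of specific binding. Run in triplicate.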
# Rattus norvegicus [3] = assay: Antihypertensive activity in renal spontaneously hypertensive rat model assessed as reduction of diastolic arterial pressure at 20 mg/kg, po measured at 8 hrs by tail-cuff method relative to control; assay type: functional, Artery
# How it was run: (§1)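 Spontaneously hypertensive rats were dosed orally with the test agent at 20 mg/kg, with a saline-dosed control group. SAP, DAP, MAP and heart rate were recorded before dosing and at 1, 2, 4, 6 and 8 h after. Change was taken as the post-dose value minus the pre-dose value. Significance was judged against the control at p < 0.1 and p < 0.05.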
# Rattus norvegicus [4] = assay: Antihypertensive activity in renal spontaneously hypertensive rat model assessed as reduction of diastolic arterial pressure at 20 mg/kg, po measured at 2 hrs by tail-cuff method relative to control; assay type: functional, Artery; how it was run: as §1
# Rattus norvegicus [5] = assay: Antihypertensive activity in renal spontaneously hypertensive rat model assessed as reduction of mean arterial pressure at 20 mg/kg, po measured at 6 hrs by tail-cuff method relative to control; assay type: functional, Artery; how it was run: as §1
# Rattus norvegicus [6] = assay: Antihypertensive activity in renal spontaneously hypertensive rat model assessed as reduction of systolic arterial pressure at 20 mg/kg, po measured at 4 hrs by tail-cuff method relative to control; assay type: functional, Artery; how it was run: as §1
# Rattus norvegicus [7] = assay: Antihypertensive activity in renal spontaneously hypertensive rat model assessed as reduction of mean arterial pressure at 20 mg/kg, po measured at 1 hr by tail-cuff method relative to control; assay type: functional, Artery; how it was run: as §1
# Rattus norvegicus [8] = assay: Toxicity in renal spontaneously hypertensive rat model assessed as reduction of heart rate at 20 mg/kg, po measured at 1 hr by tail-cuff method relative to control; assay type: organism-based; set-up: dose 20 mg/kg, route oral; settings: in vivo; how it was run: as §1
# Rattus norvegicus [9] = assay: Toxicity in renal spontaneously hypertensive rat model assessed as reduction of heart rate at 20 mg/kg, po measured at 6 hrs by tail-cuff method relative to control; assay type: organism-based; set-up: dose 20 mg/kg, route oral; settings: in vivo; how it was run: as §1
# Rattus norvegicus [10] = assay: Antihypertensive activity in renal spontaneously hypertensive rat model assessed as reduction of mean arterial pressure at 20 mg/kg, po measured at 4 hrs by tail-cuff method relative to control; assay type: functional, Artery; how it was run: as §1
# Rattus norvegicus [11] = assay: Toxicity in renal spontaneously hypertensive rat model assessed as reduction of heart rate at 20 mg/kg, po measured at 4 hrs by tail-cuff method relative to control; assay type: organism-based; set-up: dose 20 mg/kg, route oral; settings: in vivo; how it was run: as §1
# Rattus norvegicus [12] = assay: Antihypertensive activity in renal spontaneously hypertensive rat model assessed as reduction of systolic arterial pressure at 20 mg/kg, po measured at 2 hrs by tail-cuff method relative to control; assay type: functional, Artery; how it was run: as §1
# Rattus norvegicus [13] = assay: Antihypertensive activity in renal spontaneously hypertensive rat model assessed as reduction of systolic arterial pressure at 20 mg/kg, po measured at 8 hrs by tail-cuff method relative to control; assay type: functional, Artery; how it was run: as §1
# Rattus norvegicus [14] = assay: Antihypertensive activity in renal spontaneously hypertensive rat model assessed as reduction of diastolic arterial pressure at 20 mg/kg, po measured at 4 hrs by tail-cuff method relative to control; assay type: functional, Artery; how it was run: as §1
# Rattus norvegicus [15] = assay: Toxicity in renal spontaneously hypertensive rat model assessed as reduction of heart rate at 20 mg/kg, po measured at 2 hrs by tail-cuff method relative to control; assay type: organism-based; set-up: dose 20 mg/kg, route oral; settings: in vivo; how it was run: as §1
# Rattus norvegicus [16] = assay: Antihypertensive activity in renal spontaneously hypertensive rat model assessed as reduction of diastolic arterial pressure at 20 mg/kg, po measured at 1 hr by tail-cuff method relative to control; assay type: functional, Artery; how it was run: as §1
# Rattus norvegicus [17] = assay: Antihypertensive activity in renal spontaneously hypertensive rat model assessed as reduction of systolic arterial pressure at 20 mg/kg, po measured at 6 hrs by tail-cuff method relative to control; assay type: functional, Artery; how it was run: as §1
# Rattus norvegicus [18] = assay: Antihypertensive activity in renal spontaneously hypertensive rat model assessed as reduction of systolic arterial pressure at 20 mg/kg, po measured at 1 hr by tail-cuff method relative to control; assay type: functional, Artery; how it was run: as §1
# Rattus norvegicus [19] = assay: Toxicity in renal spontaneously hypertensive rat model assessed as reduction of heart rate at 20 mg/kg, po measured at 8 hrs by tail-cuff method relative to control; assay type: organism-based; set-up: dose 20 mg/kg, route oral; settings: in vivo; how it was run: as §1
# Rattus norvegicus [20] = assay: Antihypertensive activity in renal spontaneously hypertensive rat model assessed as reduction of diastolic arterial pressure at 20 mg/kg, po measured at 6 hrs by tail-cuff method relative to control; assay type: functional, Artery; how it was run: as §1
# Rattus norvegicus [21] = assay: Antihypertensive activity in renal spontaneously hypertensive rat model assessed as reduction of mean arterial pressure at 20 mg/kg, po measured at 2 hrs by tail-cuff method relative to control; assay type: functional, Artery; how it was run: as §1
# Rattus norvegicus [22] = assay: Antihypertensive activity in renal spontaneously hypertensive rat model assessed as reduction of mean arterial pressure at 20 mg/kg, po measured at 8 hrs by tail-cuff method relative to control; assay type: functional, Artery; how it was run: as §1
compound,measurement,setting,value
Cc1cc(Cn2cnc3c2C[C@@H](C(=O)O)N(C(=O)C(c2ccccc2)c2ccccc2)C3)ccc1N(C)C,IC50,[1],> 10 µM
same,IC50,[2],0.029 µM
CCC(=O)NS(=O)(=O)c1ccc(CC(C)C)cc1-c1ccc(Cn2cncn2)cc1,IC50,[1],> 10 µM
same,IC50,[2],0.068 µM
CCCCC(=O)NS(=O)(=O)c1ccc(CC(C)C)cc1-c1ccc(Cn2cncn2)cc1,IC50,[1],> 10 µM
same,IC50,[2],0.031 µM
Cc1ccc(C(=O)NS(=O)(=O)c2ccc(CC(C)C)cc2-c2ccc(Cn3cncn3)cc2)cc1,IC50,[1],> 10 µM
same,IC50,[2],> 10 µM
CCOC(=O)NS(=O)(=O)c1ccc(CC(C)C)cc1-c1ccc(Cn2cncn2)cc1,IC50,[1],> 10 µM
same,IC50,[2],0.01 µM
CC(C)Cc1ccc(S(=O)(=O)NC(=O)OC(C)(C)C)c(-c2ccc(Cn3cncn3)cc2)c1,IC50,[1],> 10 µM
same,IC50,[2],0.055 µM
CCCCOC(=O)NS(=O)(=O)c1ccc(CC(C)C)cc1-c1ccc(Cn2cncn2)cc1,Activity,Rattus norvegicus [3],-14.1 mmHg
same,Activity,Rattus norvegicus [4],-3.55 mmHg
same,Activity,Rattus norvegicus [5],-21.88 mmHg
same,Activity,Rattus norvegicus [6],-14.29 mmHg
same,Activity,Rattus norvegicus [7],4.43 mmHg
same,Activity,Rattus norvegicus [8],7.25 bpm
same,Activity,Rattus norvegicus [9],-16.69 bpm
same,Activity,Rattus norvegicus [10],-14.16 mmHg
same,IC50,[1],> 10 µM
same,Activity,Rattus norvegicus [11],-14.53 bpm
same,Activity,Rattus norvegicus [12],-4.26 mmHg
same,Activity,Rattus norvegicus [13],-15.22 mmHg
same,Activity,Rattus norvegicus [14],-12.32 mmHg
same,Activity,Rattus norvegicus [15],-5.02 bpm
same,IC50,[2],0.0004 µM
same,Activity,Rattus norvegicus [16],4.93 mmHg
same,Activity,Rattus norvegicus [17],-20.94 mmHg
same,Activity,Rattus norvegicus [18],-7.25 mmHg
same,Activity,Rattus norvegicus [19],-14.33 bpm
same,Activity,Rattus norvegicus [20],-21.36 mmHg
same,Activity,Rattus norvegicus [21],-4.78 mmHg
same,Activity,Rattus norvegicus [22],-15.09 mmHg
CC(C)Cc1ccc(S(=O)(=O)NC(=O)OCc2ccccc2)c(-c2ccc(Cn3cncn3)cc2)c1,IC50,[1],> 10 µM
same,IC50,[2],> 10 µM
CCC(=O)NS(=O)(=O)c1ccc(OC)cc1-c1ccc(Cn2cncn2)cc1,IC50,[1],> 10 µM
same,IC50,[2],0.184 µM
CCCCC(=O)NS(=O)(=O)c1ccc(OC)cc1-c1ccc(Cn2cncn2)cc1,IC50,[1],> 10 µM
same,IC50,[2],0.099 µM
CCOC(=O)NS(=O)(=O)c1ccc(OC)cc1-c1ccc(Cn2cncn2)cc1,IC50,[1],> 10 µM
same,IC50,[2],0.036 µM
COc1ccc(S(=O)(=O)NC(=O)OC(C)(C)C)c(-c2ccc(Cn3cncn3)cc2)c1,IC50,[1],> 10 µM
same,IC50,[2],0.17 µM
CCCCOC(=O)NS(=O)(=O)c1ccc(OC)cc1-c1ccc(Cn2cncn2)cc1,Activity,Rattus norvegicus [3],-13.1 mmHg
same,Activity,Rattus norvegicus [4],-5.06 mmHg
same,Activity,Rattus norvegicus [5],-17.08 mmHg
same,Activity,Rattus norvegicus [6],-10.71 mmHg
same,Activity,Rattus norvegicus [7],-4.09 mmHg
same,Activity,Rattus norvegicus [8],7.05 bpm
same,Activity,Rattus norvegicus [9],-14.47 bpm
same,Activity,Rattus norvegicus [10],-10.15 mmHg
same,IC50,[1],> 10 µM
same,Activity,Rattus norvegicus [11],-13.45 bpm
same,Activity,Rattus norvegicus [12],-4.26 mmHg
same,Activity,Rattus norvegicus [13],-10.1 mmHg
same,Activity,Rattus norvegicus [14],-10.32 mmHg
same,Activity,Rattus norvegicus [15],-7.64 bpm
same,IC50,[2],0.005 µM
same,Activity,Rattus norvegicus [16],-4.21 mmHg
same,Activity,Rattus norvegicus [17],-18.94 mmHg
same,Activity,Rattus norvegicus [18],-3.41 mmHg
same,Activity,Rattus norvegicus [19],-22.9 bpm
same,Activity,Rattus norvegicus [20],-17.36 mmHg
same,Activity,Rattus norvegicus [21],-5.62 mmHg
same,Activity,Rattus norvegicus [22],-12.19 mmHg
COc1ccc(S(=O)(=O)NC(=O)OCc2ccccc2)c(-c2ccc(Cn3cncn3)cc2)c1,IC50,[1],> 10 µM
same,IC50,[2],> 10 µM
CCC(=O)NS(=O)(=O)c1ccc(C)cc1-c1ccc(Cn2cncn2)cc1,IC50,[1],> 10 µM
same,IC50,[2],0.223 µM
